Measurements reported in ChEMBL document CHEMBL1144664, “Design, synthesis, and SAR of new pyrrole-oxindole progesterone receptor modulators leading to 5-(7-fluoro-3,3-dimethyl-2-oxo-2,3-dihydro-1H-indol-5-yl)-1-methyl-1H-pyrrole-2-carbonitrile (WAY-255348)” (J Med Chem, 2008).
Blank lines part the entries; values can stand above or below the compound they belong to.

What was measured:
Progesterone receptor [1] = molecular target: T1, Progesterone receptor (Homo sapiens, UniProt P06401); assay: Antagonist activity at human PR expressed in human T47D cells assessed as inhibition of progesterone induced alkaline phosphatase; type: functional, cell-based
T1 sequence (P06401 whole entry): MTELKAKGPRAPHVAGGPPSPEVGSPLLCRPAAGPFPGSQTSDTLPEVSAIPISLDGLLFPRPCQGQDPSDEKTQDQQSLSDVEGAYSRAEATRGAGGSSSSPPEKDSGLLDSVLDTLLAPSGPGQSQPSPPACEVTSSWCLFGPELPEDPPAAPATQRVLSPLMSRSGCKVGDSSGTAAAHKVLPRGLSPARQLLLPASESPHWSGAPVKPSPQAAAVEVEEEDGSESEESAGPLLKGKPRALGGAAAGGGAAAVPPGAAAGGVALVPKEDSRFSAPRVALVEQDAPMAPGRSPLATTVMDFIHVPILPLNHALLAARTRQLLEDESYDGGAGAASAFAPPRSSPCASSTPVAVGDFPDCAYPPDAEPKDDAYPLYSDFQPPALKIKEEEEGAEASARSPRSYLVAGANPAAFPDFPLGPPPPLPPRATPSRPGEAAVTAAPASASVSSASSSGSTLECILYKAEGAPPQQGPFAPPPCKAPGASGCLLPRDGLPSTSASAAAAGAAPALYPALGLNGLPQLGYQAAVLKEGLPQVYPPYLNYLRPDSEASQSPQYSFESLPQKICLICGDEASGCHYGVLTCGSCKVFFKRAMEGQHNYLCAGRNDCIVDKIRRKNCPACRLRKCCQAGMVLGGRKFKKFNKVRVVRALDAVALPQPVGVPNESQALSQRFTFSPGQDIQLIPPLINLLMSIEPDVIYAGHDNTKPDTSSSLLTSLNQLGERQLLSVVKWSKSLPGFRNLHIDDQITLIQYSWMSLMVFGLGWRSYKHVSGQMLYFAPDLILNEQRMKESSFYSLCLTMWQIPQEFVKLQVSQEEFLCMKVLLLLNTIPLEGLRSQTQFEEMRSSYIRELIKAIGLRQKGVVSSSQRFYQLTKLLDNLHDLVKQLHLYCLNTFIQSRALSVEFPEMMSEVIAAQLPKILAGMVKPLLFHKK

Cynomolgus monkey = assay: Induction of early menses in cynomolgus monkey at 5 mg/kg, po; type: organism-based, Macaca fascicularis; design: dose 5 mg/kg, route oral; conditions: in vivo
Progesterone receptor [2] = molecular target: T1, Progesterone receptor; assay: Agonist activity at human PR expressed in human T47D cells assessed as stimulation of alkaline phosphatase; type: functional, cell-based
Outline: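 Cell-based agonist-mode assay in T47D cells, without progesterone. Cells were suspended in DMEM/F12 with 5% charcoal-stripped FBS, then incubated with compound for 24 h at 37 °C in 5% CO2. Cells were lysed in 0.1 M Tris-HCl pH 9.8 with 0.2% Triton, and 4 mM p-nitrophenyl phosphate was added. OD405 was read every 5 min for 30 min. EC50 comes from dose-response analysis and is the mean of at least duplicates.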

Progesterone receptor [3] = molecular target: T1, Progesterone receptor; assay: Displacement of [3H]R5020 from human PR in human T47D cells by whole cell assay; type: cell-based
[4] = Stability in rat liver microsome assessed as half life; type: ADME; conditions: liver microsomes
Outline: (§1)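 Female rat, cynomolgus monkey and human liver microsome stability; half-life (min) reported.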

[5] = Stability in cynomolgus monkey liver microsome assessed as half life; type: ADME, Macaca fascicularis; conditions: liver microsomes; outline: as §1
[6] = Stability in human liver microsome assessed as half life; type: ADME; conditions: liver microsomes; outline: as §1
[7] = Drug level in cynomolgus monkey at […], iv; type: ADME, organism-based, Macaca fascicularis; design: dose 0.25 mg/kg, route intravenous; conditions: in vivo
[8] = Plasma clearance in cynomolgus monkey at […], iv; type: ADME, organism-based, Macaca fascicularis; design: dose 0.25 mg/kg, route intravenous
[9] = Volume of distribution at steady state in cynomolgus monkey at […], iv; type: ADME, organism-based, Macaca fascicularis; design: dose 0.25 mg/kg, route intravenous; conditions: in vivo, read-out: Vdss
[10] = Drug level in Sprague-Dawley rat at 0.5 mg/kg, iv; type: ADME, organism-based; design: dose 0.5 mg/kg, route intravenous; conditions: in vivo
Outline: (§2)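 Female Sprague–Dawley rats dosed as 1-in-4 cassette or discrete studies. iv in DMSO/PEG200 20:80; po in aqueous 2% Tween 80/0.5% methyl cellulose. Parameters reported: C0, Cmax, t1/2, plasma clearance, Vss, AUC0-inf and %F.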

[11] = Half life in Sprague-Dawley rat at 0.5 mg/kg, iv; type: ADME, organism-based; design: dose 0.5 mg/kg, route intravenous; conditions: in vivo; outline: as §2
[12] = Plasma clearance in Sprague-Dawley rat at 0.5 mg/kg, iv; type: ADME, organism-based; design: dose 0.5 mg/kg, route intravenous; outline: as §2
[13] = Volume of distribution at steady state in Sprague-Dawley rat at 0.5 mg/kg, iv; type: ADME, organism-based; design: dose 0.5 mg/kg, route intravenous; conditions: in vivo, read-out: Vdss; outline: as §2
[14] = AUC (0 to infinity) in Sprague-Dawley rat at 0.5 mg/kg, iv; type: ADME, organism-based; design: time infinity, dose 0.5 mg/kg, route intravenous; conditions: plasma
Rattus norvegicus = species: Rattus norvegicus; assay: Antagonist activity in rat uterus assessed as progesterone-induced decidualization response in stromal cells; type: functional
Outline: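 Female rat decidualization model: compound given orally in 0.5% methyl cellulose/2% Tween 80 to antagonize the progesterone-induced decidual response of uterine stromal cells. ED50 reported.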

IC50 (Progesterone receptor [1]): 15 nM
SMILES: CN1C(=O)C(C)(C)c2cc(-c3ccc(C#N)n3C)cc(F)c21

EC50 (Progesterone receptor [2]): 3000 nM
IC50 (Progesterone receptor [3]): 14.7 nM
SMILES: Cn1c(C#N)ccc1-c1cc(F)c2c(c1)C1(CCCC1)C(=O)N2

EC50 (Progesterone receptor [2]): 2.3 nM
IC50 (Progesterone receptor [3]): 3.3 nM
SMILES: Cn1c(C#N)ccc1-c1ccc2c(c1)C1(CCCCC1)C(=O)N2

EC50 (Progesterone receptor [2]): 300 nM
IC50 (Progesterone receptor [3]): 8.1 nM
SMILES: Cn1c(C#N)ccc1-c1ccc2c(c1)C1(CCCC1)C(=O)N2

IC50 (Progesterone receptor [1]): 29 nM
SMILES: CCN1C(=O)C(C)(C)c2cc(-c3ccc(C#N)n3C)cc(F)c21

EC50 (Progesterone receptor [2]): 1.3 nM
IC50 (Progesterone receptor [3]): 3.6 nM
SMILES: Cn1c(C#N)ccc1-c1cc(F)c2c(c1)C1(CCCCC1)C(=O)N2

Further lines, the compound ahead of its results:

SMILES: C=C1CCO[C@]12CC[C@H]1[C@@H]3CCC4=CC(=O)CCC4=C3[C@@H](c3ccc(C(C)=O)cc3)C[C@@]12C
Activity (Cynomolgus monkey): 50%

SMILES: Cn1c(C#N)ccc1-c1ccc2c(c1)C(C)(C)C(=O)N2
IC50 (Progesterone receptor [3]): 22 nM
half-life [4]: 6 min
half-life [5]: 13 min
half-life [6]: > 30 min
Activity (Cynomolgus monkey): 0%
C0 [7]: 241 ng/mL
clearance [8]: 12 mL/min/kg
Vd [9]: 1.6 L/kg
C0 [10]: 288 ng/mL
half-life [11]: 180 min
clearance [12]: 9 mL/min/kg
Vd [13]: 2.2 L/kg
AUC(0-inf) [14]: 937 ng·h/mL

SMILES: Cn1c(C#N)ccc1-c1ccc2c(c1)CC(=O)N2
IC50 (Progesterone receptor [1]): 20 nM
IC50 (Progesterone receptor [3]): 80 nM
half-life [4]: > 30 min
half-life [5]: > 30 min
half-life [6]: > 30 min

SMILES: CCCN1C(=O)C(C)(C)c2cc(-c3ccc(C#N)n3C)cc(F)c21
IC50 (Progesterone receptor [1]): 27 nM

SMILES: Cn1c(C#N)ccc1-c1ccc2c(c1F)C(C)(C)C(=O)N2
IC50 (Progesterone receptor [1]): 5.9 nM
IC50 (Progesterone receptor [3]): 5.5 nM
half-life [4]: 2 min

SMILES: CCC1(CC)C(=O)Nc2ccc(-c3ccc(C#N)n3C)cc21
IC50 (Progesterone receptor [3]): 36 nM
half-life [4]: 10 min
half-life [5]: 15 min
half-life [6]: > 30 min

SMILES: Cn1c(C#N)ccc1-c1cc2c(cc1F)NC(=O)C2(C)C
IC50 (Progesterone receptor [1]): 20.3 nM
half-life [4]: 30 min

SMILES: N#Cc1ccc(-c2ccc3c(c2)CC(=O)N3)[nH]1
IC50 (Progesterone receptor [1]): 300 nM

SMILES: CC(=O)OCN1C(=O)C(C)(C)c2cc(-c3ccc(C#N)n3C)cc(F)c21
IC50 (Progesterone receptor [1]): 48 nM

SMILES: Cn1c(C#N)ccc1-c1ccc2c(c1)C(C)(C)OC(=S)N2 [TANAPROGET]
EC50 (Progesterone receptor [2]): 0.15 nM
IC50 (Progesterone receptor [3]): 0.5 nM

SMILES: CC#C[C@]1(O)CC[C@H]2[C@@H]3CCC4=CC(=O)CCC4=C3[C@@H](c3ccc(N(C)C)cc3)C[C@@]21C [MIFEPRISTONE]
Activity (Cynomolgus monkey): 60%
ED50 (Rattus norvegicus): 0.7 mg/kg

SMILES: Cn1c(C#N)ccc1-c1ccc2c(c1)C(C)(C)OC(=O)N2
IC50 (Progesterone receptor [3]): 4.9 nM
